# tim10-1 inh: inhibits growth of tim10-1 mutant yeast; S. cerevisiae tim10-1 ts strain growth, BacTiter-Glo, 24 h; inhibition, % at 20 µM; 330,000 compounds, 2.2% hits;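 active means inhibition of at least 40%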;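 further: mutant grown at 25 °C; 0% = DMSO wells with yeast and 100% = wells holding no yeast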
# UPR CHOP act: apoptotic UPR (CHOP) activation; CHO-CHOP luciferase reporter, luminescence; percent of tunicamycin response over DMSO baseline; AID 449763; activation, % at 10 µM; 330,000 compounds, 0.34% hits;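 active means at 10 µM dose, activation of 40% or more, normalized to positive control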;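 further: 100% = tunicamycin at 10 µg/mL and 0% = DMSO alone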
#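 Dosing – one dose, 10 µM in 0.5% DMSO · System – CHO-CHOP cells, stable luciferase reporter of PERK-eIF2a-CHOP signalling · Input – 500 cells/well · Control set – tunicamycin 10 µg/mL final as positive, DMSO-only wells as negative · Timing – 6 h compound treatment, 37 °C · Measure – % activation vs tunicamycin · Technique – luminescence read with Steady-Glo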
# XBP1 UPR activ: adaptive UPR (XBP1) activation | CHO-XBP1 luciferase reporter, IRE1-XBP1 UPR activation, luminescence; percent of tunicamycin response, DMSO as zero | activation, % at 20 µM | 330,000 compounds, 0.33% hits;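 active means versus positive control, 20 µM dose yields 30% or more activation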;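 further: 100% = tunicamycin at 10 µg/mL and 0% = DMSO only wells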
#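 incubation = overnight seeding at 37 °C, 6 h compound treatment at 37 °C | assay system = CHO-XBP1 cells stably carrying IRE1-XBP1-driven luciferase reporter | input = 1000 cells per well | detection = luciferase luminescence | dosing = single point, 20 µM final compound, 1% DMSO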
# TIM10 inh: inhibits growth of TIM10 yeast strain; S. cerevisiae TIM10 strain growth, BacTiter-Glo luminescence, 24 h; inhibition, % at 10 µM; 330,000 compounds, 1.4% hits;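 active means inhibition of 40% or more at the single tested concentration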;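 further: wild-type TIM10 isogenic control strain grown at permissive 25 °C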
# tim23-1 inh: inhibits growth of tim23-1 mutant yeast. S. cerevisiae tim23-1 growth, BacTiter-Glo luminescence, 24 h. inhibition, % at 20 µM. 330,000 compounds, 1.3% hits. AID 463212;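 active means growth inhibition of the mutant yeast at or above 50%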;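 further: temperature-sensitive mutant grown at 25 °C; plate controls were DMSO-treated mutant yeast for no effect and medium wells lacking yeast for full effect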
# tim10-1 conf: tim10-1 yeast growth inhibition, confirmed; S. cerevisiae tim10-1 ts strain growth, BacTiter-Glo, 24 h; AID 463213; 7,400 compounds, 56% hits; inhibition, % at 20 µM; shares compounds with tim10-1 inh;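 active means inhibition of yeast growth at or above a set limit in either of two repeat tests at 20 µM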;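 further: tim10-1 mutant grown at permissive 25 °C to find synthetic lethal compounds; 0% = DMSO yeast wells and 100% = medium wells without yeast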
# * hit, by the source's call; . = not tested or not shown. Rows were chosen to be rich in hits. Some 3.9% of all compounds tested hit in one or more screens of this group.
SMILES,tim10-1 inh,UPR CHOP act,XBP1 UPR activ,TIM10 inh,tim23-1 inh,tim10-1 conf
O=C(COc1ccc2c3c(c(=O)oc2c1)CCCC3)NCc1ccccn1,12,-1,-1,1,18,.
Cc1ccc(-n2c(SCC(=O)OC(C)C)nnc2-c2ccccn2)cc1,42*,0,-1,30,36,35*
CCOC(=O)c1ccc(NC(=O)CCc2nc(-c3ccccc3Cl)no2)cc1,41*,0,0,34,30,29*
CC(C)(C)NC(=O)C(c1cccs1)N(Cc1ccc(F)cc1)C(=O)c1csnn1 (configuration not stated),43*,-1,-2,10,23,11
O=C(NCc1ccco1)c1cc2ccc(O)cc2oc1=O,55*,4,-6,34,44,46*
Cc1cc(-c2ccccc2)nc(N/N=C/c2ccccc2F)n1,31,6,-1,28,48,.
CC(C)Oc1ccc(C(CC(=O)NCc2ccco2)c2ccccc2)cc1 (configuration not stated),40*,-3,-1,19,20,11
CCCN(CCC)S(=O)(=O)c1ccc(C(=O)Nc2nnc(-c3cc(OC)cc(OC)c3)o2)cc1,41*,11,5,22,-5,8
COC(=O)c1ccc(NC(=O)CN2CCN(S(=O)(=O)c3ccc(Br)cc3)CC2)cc1,46*,2,-1,15,34,36*
S=C(Nc1ccc2[nH]ccc2c1)NC1CCCCC1,42*,3,5,35,24,8
CCn1cc(S(=O)(=O)c2ccc(Cl)cc2)c(=O)c2cc(OC)ccc21,19,2,-3,14,2,.
Cc1ccc(S(=O)(=O)N2CCCCC2)cc1NC(=O)COC(=O)C1(C)CC1(Cl)Cl (configuration not stated),14,0,-4,4,13,.
C/C(=N\N=C1\NC(=O)C(CC(=O)Nc2ccc(Cl)cc2)S1)c1ccco1 (configuration not stated),7,1,-2,15,21,.
COc1ccc(C(=O)N/C(=C\c2cn(C)c3ccccc23)C(=O)NCCCN2CCOCC2)cc1,-1,-1,-2,-2,6,.
Cc1ccc(NC(=O)CN(C)C(=O)COC(=O)c2nc3nccc(C)n3n2)cc1,-5,1,-2,6,0,.
Cc1ccc(-c2cc(-c3ccccc3)[nH]c(=S)c2C#N)cc1,54*,1,-1,2,36,26
COc1cc(OC)c(C(=O)O/N=C(\N)c2ccc(C)cc2)cc1OC,46*,3,8,33,36,49*
Cc1cc(O)c(C(=O)/C=C/c2ccccc2Br)c(=O)o1,46*,1,-3,23,35,11
CCc1ccc(-c2nc(CS(=O)CC(=O)NCc3ccccc3)c(C)o2)cc1 (configuration not stated),32,-1,-4,7,30,.
O=C(COC(=O)C1CC2CCCC(C1)C2=O)Nc1ccc(Cl)cn1 (configuration not stated),-4,1,2,5,11,.
O=C(NNC(=S)NC(=O)c1ccccc1[N+](=O)[O-])c1ccccc1[N+](=O)[O-],5,-1,-3,16,1,.
CCCc1ccc(-c2c(C)sc(N)c2C#N)cc1,68*,6,7,35,32,49*
COc1cccc(/C=C/C(=O)OCC(=O)N2CCCC2)c1OC,5,3,-1,4,4,.
Cc1ccc(Sc2nnc(Cc3ccccc3)c3ccccc23)cc1,41*,1,-4,24,34,27
COc1ccccc1N1C(=O)CC(Sc2n[nH]c(-c3cccc(C)c3)n2)C1=O (configuration not stated),47*,2,-2,9,46,36*
SMILES,tim10-1 inh,UPR CHOP act,XBP1 UPR activ,TIM10 inh,tim23-1 inh,tim10-1 conf
COc1ccc(-c2cc(-c3ccccc3)c(C#N)c(S(C)=O)n2)cc1 (configuration not stated),45*,27,3,24,34,30*
CCOC(=O)CCCCCC(=O)Nc1ccc2c(c1)C(=O)N([C@H](C)CO)C[C@@H](C)[C@H](CN(C)S(=O)(=O)c1cn(C)cn1)O2,-4,0,-2,2,-9,.
CC(NC(=S)Nc1ccc(Cl)cc1Cl)C(c1cccs1)N1CCCC1 (configuration not stated),41*,-2,3,26,34,10
COc1ccc(-c2nnc(C)c3nocc23)cc1,4,3,-6,1,3,.
COc1ccc(C(=O)NCc2nnc(SCC(=O)NC3CCCCC3)o2)cc1,-5,1,0,-5,2,.
Nc1cccnc1Sc1ccc(Cl)cc1,-1,1,-1,-4,-4,.
FC(F)(F)c1cccc(N2CCN(c3nnnn3-c3ccccc3)CC2)c1,43*,-2,-3,13,26,14
Cc1c(Cl)cccc1NC(=O)c1cccc(OC(F)F)c1,47*,3,1,35,46,48*
COc1ccc(/C=C/C(=O)NC(=S)NNC(=O)[C@H]2C[C@@H]2c2ccccc2)cc1OC,48*,-1,-5,4,1,11
O=S(=O)(c1ccc(-c2csc(-c3cccnc3)n2)cc1)N1CCOCC1,42*,-1,1,16,24,23
Cc1nn(C(C)C(=O)NC2CCC(C)CC2)c(=O)c2nn(-c3ccccc3)c(C)c12 (configuration not stated),41*,5,1,15,27,11
CCOC(=O)COc1ccc(/C=C2\NC(=S)N(CC)C2=O)cc1,40,-2,1,18,27,25
COc1ccc(NC(=O)Nc2ccc3c(c2)C(=O)N([C@H](C)CO)C[C@H](C)[C@@H](CN(C)C(=O)Nc2ccc(OC)cc2)O3)cc1,-5,1,-2,1,-6,.
Nc1ncc(Br)cc1S(=O)(=O)NC1CCCCC1,13,-3,-2,8,26,.
CCCCn1c(N)c(N(CC(C)C)C(=O)c2cc(-c3ccncc3)nc3ccccc23)c(=O)[nH]c1=O,-7,-1,0,-6,3,.
Cc1ccc(SCCNS(=O)(=O)c2ccc(F)cc2)cc1,41*,2,-1,-13,36,15
COc1ccccc1[C@@H]1C(c2cccc(C)c2)=NN(c2ccc(Br)cc2)[C@H]1C(=O)N1CCOC1=O,19,2,0,5,44,.
COc1ccccc1NC(=O)c1ccc2c(c1)N(CC(=O)NC(C)C)C(=O)C(C)(C)O2,9,1,-1,2,-7,.
Cc1ccc(S(C)(=O)=O)cc1C(=O)Nc1ccc(S(=O)(=O)Nc2nccs2)cc1,11,2,-4,2,9,.
CC1CCN(C(=O)CCNS(=O)(=O)c2ccc3c(c2)c(=O)n(C)c(=O)n3C)CC1,3,-3,-8,-1,0,.
OCC[C@@H]1C[C@H](O)[C@@H](O)[C@]2(Cc3ccccc3CCO2)O1,0,2,2,5,12,.
CCN(c1ccccc1)S(=O)(=O)c1ccc(C(=O)N(CCN(C)C)c2nc3c(F)cc(F)cc3s2)cc1,-13,1,-3,4,-4,.
CCN1CCN(C(=O)c2ccc3c(c2)c(C)c(C)n3Cc2ccccc2)CC1,19,4,2,3,14,.

# Compound activity deposited in PubChem BioAssay by Sanford-Burnham Center for Chemical Genomics.
